Screening data as filed in PubChem BioAssay.
DENV2 CPE: protects cells from dengue virus 2 cytopathic effect; CPE inhibition, % at 9.99 µM; 350,000 compounds, 1.7% hits; DENV2-infected cells, cytopathic effect rescue, plate reader; in the data active = CPE inhibition above about 20%, passing the limit was not always enough; inconclusive = no clear call, values can overlap the other calls; tested in BHK-21 cells;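 note: 0% = median of neutral control wells and 100% = median of positive control wells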
ERAP1 HTS inh: blocks human ERAP1 aminopeptidase activity | Q9NZ08 | recombinant ERAP1, Leu-AMC fluorescence, 60 min | inhibition, % at 10.7 µM | 340,000 compounds, 0.15% hits;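 active = mean replicate inhibition of at least 30%, or all replicates individually reaching that 30% level; inactive = mean below 30% and not every replicate reaching it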;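 note: 0% = neutral control wells and 100% = L-leucinethiol positive control wells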
SIRT5 block: inhibitors of human sirtuin-5 desuccinylase; AID 652115; 330,000 compounds, 1.1% hits; Purified SirT5, succinyl-peptide AMC, trypsin-coupled fluorescence; inhibition, % at 15 µM; Q9NXA8; in the data active = inhibition above about 15%; inconclusive = no clear call, values can overlap the other calls
Target sequence (Q9NXA8 whole entry, looked up): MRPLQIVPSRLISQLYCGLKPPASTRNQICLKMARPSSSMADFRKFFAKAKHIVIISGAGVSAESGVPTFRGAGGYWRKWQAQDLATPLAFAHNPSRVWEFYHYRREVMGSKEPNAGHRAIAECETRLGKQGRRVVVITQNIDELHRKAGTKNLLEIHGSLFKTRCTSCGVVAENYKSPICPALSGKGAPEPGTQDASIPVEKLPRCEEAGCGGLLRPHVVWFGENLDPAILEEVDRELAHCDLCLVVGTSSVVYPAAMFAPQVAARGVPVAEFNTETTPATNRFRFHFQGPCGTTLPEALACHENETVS
PglD DTNB: inhibitors of Campylobacter jejuni PglD acetyltransferase; purified PglD enzyme, DTNB colorimetric CoA detection; inhibition, % at 12.5 µM; 360,000 compounds, 0.098% hits; AID 602405; in the data active = inhibition above about 16%, passing the limit was not always enough; inconclusive = no clear call, values can overlap the other calls
E-sel inducer: induces E-selectin expression in human endothelial cells; activation, % at 7.58 µM; HUVEC E-selectin immunofluorescence imaging; normalized: neutral wells 0, TNF-alpha wells 100; P16581; 260,000 compounds, 0.37% hits;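 active = mean E-selectin-positive cell signal at least 10% of the positive control, reached in at least 60% of replicates, without over 20% cell loss; inconclusive = no rule given, readout overlaps actives, possibly toxicity-flagged; inactive = the rest, including those meeting only one limit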
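Test system: HUVEC; input: 3,000 HUVEC/well; measured by: immunofluorescence imaging; read-out: % PE-positive cells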
Starred values were filed as active, the others as inactive; u = inconclusive; x = not tested or not shown. Rows were chosen to be rich in hits. Some 2.5% of all compounds tested hit in one or more screens of this group.

SMILES	DENV2 CPE	ERAP1 HTS inh	SIRT5 block	PglD DTNB	E-sel inducer
CCOC(=O)C1(Cc2ccccc2)CCN(C2Cc3ccccc3C2)CC1	13	14	0	6	0
N#C[C@@H]1[C@H](c2ccccc2C2=CCCCC2)[C@H](CO)N1C(=O)CN1CCOCC1	6	-2	-1	x	0
CC(=O)Nc1cccc2ncccc12	32*	7	x	1	x
COC(=O)NCc1ccc(S(=O)(=O)N2CCOCC2)cc1	x	x	x	2	x
C[C@H](CO)N1C[C@H](C)[C@@H](CN(C)S(=O)(=O)c2ccc(Cl)cc2)Oc2ccc(NC(=O)C3CC3)cc2CC1=O	30*	-3	-3	3	0
CCCC#Cc1ccc([C@@H]2[C@H]3CN(C(=O)NC4CCCC4)CC(=O)N3[C@H]2CO)cc1	22*	-3	0	x	0
COc1ccc(NC(=S)N2CCC(C(=O)c3ccc(C)cc3)CC2)c(OC)c1	1	7	-3	1	0
CCCC#Cc1ccc2c(c1)O[C@@H](CN(C)C(=O)c1ccccc1F)[C@@H](C)CN([C@@H](C)CO)S2(=O)=O	-12	4	17*	-1	0
COc1ccccc1-c1ccc2c(c1)O[C@@H](CN(C)S(=O)(=O)c1ccccc1)[C@H](C)CN([C@H](C)CO)S2(=O)=O	-5	0	19*	0	0
O=C(COC(=O)Cc1c(Cl)cccc1Cl)Nc1ccc2[nH]c(=O)[nH]c2c1	-9	0	10	-2	x
COc1ccccc1NC(=O)N[C@H]1CC[C@H](CCNS(=O)(=O)c2ccc(Cl)cc2)O[C@@H]1CO	-4	-2	1	1	0
C[C@H](CO)N1C[C@H](C)[C@H](CN(C)Cc2ccc3c(c2)OCO3)Oc2ccc(NC(=O)Nc3ccc(C(F)(F)F)cc3)cc2CC1=O	54*	0	-1	-2	1
COCC(=O)N1CCCCN2[C@H](CO)[C@@H](c3ccc(C#Cc4cccnc4)cc3)[C@@H]2C1	-3	3	-2	2	0
O=C(CN1CCOCC1)N1CCCCN2[C@@H](CO)[C@@H](c3ccc(-c4ccccc4)cc3)[C@@H]2C1	61*	3	-3	11	1
CSCCC(NC(=O)COc1ccccc1)C(=O)NCCOc1ccc(C)cc1 (stereo not drawn)	4	2	-3	2	x
N#Cc1ccc(-c2ccc([C@@H]3[C@H]4CN(C(=O)C5CC5)CC(=O)N4[C@H]3CO)cc2)cc1	-3	2	-4	x	0
CC(NC(=O)CCc1ccccc1)c1ccc2c(c1)OCO2 (stereo not drawn)	29*	-4	4	-3	-1
Cc1cccc(C)c1OCC(O)CN1CCN(c2ccccn2)CC1 (stereo not drawn)	x	4	-2	x	4
C[C@H](CO)N1C[C@H](C)[C@H](CN(C)C)Oc2ncc(-c3ccccc3F)cc2C1=O	0	-6	17*	-1	0
COCCN(C(=O)c1c(C)noc1C)c1c(N)n(CC(C)C)c(=O)[nH]c1=O	u	83*	-8	0	5
Cc1cc(CN2CCCCC2)oc1C(=O)O	x	8	-3	x	x
C[C@H]1CN([C@@H](C)CO)C(=O)Cc2cc(NS(=O)(=O)c3ccc(F)cc3)ccc2O[C@@H]1CN(C)S(=O)(=O)c1ccc(Cl)cc1	17	x	x	-1	60*
CC(=O)Nc1ccc(NC(=O)C(C)n2nc(C)c([N+](=O)[O-])c2C)cc1 (stereo not drawn)	-5	x	28*	-2	-1
Cc1ccc([C@@H]2[C@@H]3C(=O)N(C)C(=O)[C@@H]3[C@]3(C)C(=O)N(Cc4ccccc4)CC(=O)N23)o1	-4	2	-2	-3	0
N#C[C@@H]1[C@@H](c2ccccc2C2=CCCCC2)[C@@H](CO)N1S(=O)(=O)c1ccccc1	21*	0	x	x	0
SMILES	DENV2 CPE	ERAP1 HTS inh	SIRT5 block	PglD DTNB	E-sel inducer
O=C(CSc1ccccn1)N/N=C/c1cccc([N+](=O)[O-])c1	46*	1	2	4	x
CCN(CC)CC(=O)N1CCCC(N2CCN(c3cccc(C(F)(F)F)c3)CC2)C1 (stereo not drawn)	30*	1	-5	4	x
CC(/C=C1\SC(=S)N(CC(=O)O)C1=O)=C\c1ccccc1	-4	0	1	x	1
O=C(O)c1ccc(S(=O)(=O)N2CCC(NC(=O)C3CCCCC3)CC2)cc1	-3	-2	-1	x	0
CCc1ccccc1Nc1nc(N)nc(CSCC(=O)Nc2ccc(C)c(C)c2)n1	2	7	16*	7	x
C[C@H](CO)N1C[C@H](C)[C@H](CN(C)C(=O)CCC(F)(F)F)OCCCC[C@H](C)Oc2ccc(NS(=O)(=O)c3ccc(Cl)cc3)cc2C1=O	-8	2	17*	1	0
CCOC(=O)[C@@H]1[C@H]2COc3cc(OC)ccc3[C@H]2N2C(=O)N(c3cccc(F)c3)C(=O)[C@]12C	104*	0	x	-6	1
CCCCNC(=O)O[C@H]1C[C@@H]2CCN3C(=O)CCC[C@H]([C@H]1Cc1ccccc1)[C@H]23	54*	1	0	1	x
O=C(Nc1ccc2c(c1)OCO2)c1cc(C2CCCCN2C(=O)OCCF)on1 (stereo not drawn)	20*	11	x	0	0
C[C@H](CO)N1C[C@H](C)[C@H](CN(C)Cc2ccc(C(F)(F)F)cc2)Oc2c(NC(=O)c3ccc(-c4nccs4)cc3)cccc2C1=O	3	0	16*	-1	-2
COc1cc(/C=C2/CCC/C(=C\c3cc(O)c(OC)c(Cl)c3)C2=O)cc(Cl)c1O	x	x	x	5	x
COc1cc(C(=O)OCC(=O)Nc2ccc3c(c2)OC(F)(F)O3)ccc1OCc1c(C)noc1C	x	x	x	-1	x
COC(=O)C1=C[C@@H](C(=O)OC)[C@@H]2C3=C(C(=O)[C@@]2(C)NC(=O)c2ccccc2)[C@H](C)n2c(=O)n(C)c(=O)n2[C@@H]3C1	0	-8	1	9	0
O=C(NCC(F)(F)F)C1C(=O)Nc2ccccc2C(=O)N1C1CCCC1 (stereo not drawn)	-21	x	-2	x	1
C=CCn1c(SCC(C)=O)nnc1-c1ccc2ncccc2c1	10	-4	-2	3	0
CS(=O)(=O)Nc1cccc(NC(=O)c2ccc(-c3ccc(F)c(F)c3)c3ccoc23)c1	2	2	-3	2	0
COc1ccc(NC(=O)Nc2cccc3c2O[C@H](CN(C)S(=O)(=O)c2ccccc2)[C@H](C)CN([C@@H](C)CO)C3=O)cc1	80*	-1	2	-3	0
